{
  "source": "ChEMBL document CHEMBL1138529",
  "about": "“Efficacy, pharmacokinetics, and metabolism of tetrahydroquinoline inhibitors of Plasmodium falciparum protein farnesyltransferase” (Antimicrob Agents Chemother, 2007)",
  "key": {"[1]": {"biological_target": "Vasoactive intestinal polypeptide receptor 1 (Homo sapiens) (UniProt P32241)", "sequence (P32241 whole entry)": "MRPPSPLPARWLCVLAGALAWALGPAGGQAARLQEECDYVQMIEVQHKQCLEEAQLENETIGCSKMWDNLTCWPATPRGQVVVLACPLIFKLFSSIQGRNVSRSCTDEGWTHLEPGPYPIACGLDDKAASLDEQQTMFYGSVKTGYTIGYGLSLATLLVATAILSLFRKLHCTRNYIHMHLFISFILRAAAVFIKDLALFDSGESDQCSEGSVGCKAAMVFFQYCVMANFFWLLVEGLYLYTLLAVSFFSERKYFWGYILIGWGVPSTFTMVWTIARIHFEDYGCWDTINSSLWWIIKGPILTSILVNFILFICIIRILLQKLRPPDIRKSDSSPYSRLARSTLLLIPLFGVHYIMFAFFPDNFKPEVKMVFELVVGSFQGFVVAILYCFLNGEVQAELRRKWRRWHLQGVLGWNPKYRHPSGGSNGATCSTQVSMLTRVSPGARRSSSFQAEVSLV", "experiment": "Inhibition of VIP1 receptor at 10 uM", "how_it_was_run": "(§1)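 Radioligand displacement screen by a contractor across 50 receptors, ion channels and transporters, test compound at 10 μM; decrease in specific ligand binding expressed as percentage, with >50% decrease taken as significant.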"}, "[2]": {"experiment": "AUC in Sprague-Dawley rat at 2 mg/kg, iv", "type": "ADME, organism-based", "parameters": "dose 2 mg/kg, route intravenous", "conditions": "plasma", "how_it_was_run": "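Three female Sprague-Dawley rats per group (10–12 weeks), jugular-vein catheterized; 2 mg/kg in 3% EtOH-7% Tween 80-90% normal saline given through the catheter. Plasma drawn from the catheter at set times, acetonitrile extraction with internal standard, LC/MS quantification.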"}, "[3]": {"biological_target": "Melatonin receptor type 1A (Homo sapiens) (UniProt P48039)", "sequence (P48039 whole entry)": "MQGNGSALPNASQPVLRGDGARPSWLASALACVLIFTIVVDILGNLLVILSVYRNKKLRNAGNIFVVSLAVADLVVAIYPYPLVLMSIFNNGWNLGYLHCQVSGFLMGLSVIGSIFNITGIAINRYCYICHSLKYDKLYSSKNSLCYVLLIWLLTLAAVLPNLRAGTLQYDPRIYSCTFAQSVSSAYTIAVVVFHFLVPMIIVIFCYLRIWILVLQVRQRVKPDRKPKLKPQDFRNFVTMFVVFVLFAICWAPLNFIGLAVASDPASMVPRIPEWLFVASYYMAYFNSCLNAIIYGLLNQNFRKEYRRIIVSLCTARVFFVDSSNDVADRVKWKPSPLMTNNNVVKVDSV", "experiment": "Inhibition of melatonin MT1 receptor at 10 uM", "how_it_was_run": "(§2)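 Radioligand displacement at a contract lab across a panel of 50 receptors, ion channels and transporters, single test concentration 10 μM; loss of specific ligand binding reported as percent, with >50% decrease counted as significant.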"}, "[4]": {"experiment": "Inhibition of SKCa channel at 10 uM", "how_it_was_run": "(§3)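 Radioligand displacement screen at a 10 μM test concentration, run by a contract lab across a panel of 50 receptors, pharmacologically active ion channels and transporters. The read-out is the decrease in specific radiolabeled ligand binding, expressed as a percentage. A decrease above 50% was considered significant.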"}, "Rattus norvegicus [5]": {"tested_on": "Rattus norvegicus", "experiment": "Toxicity in Plasmodium berghei NK65 infected Sprague-Dawley rat assessed as effect on liver enzyme levels at 50 mg/kg, perorally administered every 12 hrs for 3 days", "type": "organism-based", "parameters": "dose 50 mg/kg, route oral", "conditions": "in vivo, po, in the assay text read “every 8 hrs” for “every 12 hrs”", "how_it_was_run": "(§4)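 Female Sprague-Dawley rats, 10-12 weeks, n = 3 per schedule. Dosed 50 mg/kg by oral gavage every 8 h or every 12 h for 72 h. At the end of dosing, blood was sent to a clinical laboratory for complete blood counts, white cell differentials, electrolytes, glucose, renal function, liver enzymes and cholesterol.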"}, "[6]": {"biological_target": "Endothelin-1 receptor (Homo sapiens) (UniProt P25101)", "experiment": "Inhibition of ETA receptor at 10 uM", "how_it_was_run": "as §1"}, "[7]": {"biological_target": "5-hydroxytryptamine receptor 6 (Homo sapiens) (UniProt P50406)", "experiment": "Inhibition of 5HT6 receptor at 10 uM", "how_it_was_run": "as §1"}, "[8]": {"biological_target": "Beta-1 adrenergic receptor (Homo sapiens) (UniProt P08588)", "sequence (P08588 whole entry, looked up)": "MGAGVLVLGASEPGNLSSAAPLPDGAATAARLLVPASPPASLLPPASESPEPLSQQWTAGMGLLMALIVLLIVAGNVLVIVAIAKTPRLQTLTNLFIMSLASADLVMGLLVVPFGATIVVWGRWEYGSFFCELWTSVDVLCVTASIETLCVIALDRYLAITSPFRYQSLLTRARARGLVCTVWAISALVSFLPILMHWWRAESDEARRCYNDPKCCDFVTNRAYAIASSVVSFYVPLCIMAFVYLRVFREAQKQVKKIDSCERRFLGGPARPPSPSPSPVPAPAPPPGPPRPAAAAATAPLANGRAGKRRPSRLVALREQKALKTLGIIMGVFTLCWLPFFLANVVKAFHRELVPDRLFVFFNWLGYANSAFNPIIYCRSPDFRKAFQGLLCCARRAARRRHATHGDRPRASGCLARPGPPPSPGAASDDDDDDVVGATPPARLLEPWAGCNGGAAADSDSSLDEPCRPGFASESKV", "experiment": "Inhibition of beta-1 adrenergic receptor at 10 uM", "how_it_was_run": "as §2"}, "[9]": {"experiment": "AUC in Sprague-Dawley rat at 50 mg/kg, po", "type": "ADME, organism-based", "parameters": "dose 50 mg/kg, route oral", "conditions": "plasma", "how_it_was_run": "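Three female BALB/c mice (lines for mice, 8–10 weeks) or three female Sprague-Dawley rats (10–12 weeks) per group; 50 mg/kg oral gavage in 3% EtOH-7% Tween 80-90% normal saline. Plasma sampled at set times (tail bleed in mice, saphenous vein in rats), extracted with acetonitrile plus internal standard, quantified by LC/MS; AUC as mean of three animals.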"}, "[10]": {"biological_target": "Adenosine receptor A3 (Homo sapiens) (UniProt P0DMS8)", "experiment": "Inhibition of adenosine A3 receptor at 10 uM", "how_it_was_run": "as §1"}, "[11]": {"biological_target": "5-hydroxytryptamine receptor 3A (Homo sapiens) (UniProt P46098)", "sequence (P46098 whole entry)": "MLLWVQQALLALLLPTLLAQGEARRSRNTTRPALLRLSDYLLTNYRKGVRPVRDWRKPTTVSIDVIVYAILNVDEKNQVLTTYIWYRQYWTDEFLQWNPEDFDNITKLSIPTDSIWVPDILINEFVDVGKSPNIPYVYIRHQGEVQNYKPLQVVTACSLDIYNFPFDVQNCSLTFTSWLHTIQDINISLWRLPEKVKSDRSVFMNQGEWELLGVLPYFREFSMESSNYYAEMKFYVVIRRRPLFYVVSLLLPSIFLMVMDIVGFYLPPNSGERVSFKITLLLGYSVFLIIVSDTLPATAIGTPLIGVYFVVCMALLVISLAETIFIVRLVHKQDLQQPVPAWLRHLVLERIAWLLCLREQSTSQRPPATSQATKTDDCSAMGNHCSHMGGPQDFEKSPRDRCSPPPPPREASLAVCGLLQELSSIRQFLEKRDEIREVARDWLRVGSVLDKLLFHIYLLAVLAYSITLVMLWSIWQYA", "experiment": "Inhibition of 5HT3 receptor at 10 uM", "how_it_was_run": "as §1"}, "[12]": {"biological_target": "Mu-type opioid receptor (Homo sapiens) (UniProt P35372)", "experiment": "Inhibition of mu opioid receptor at 10 uM", "how_it_was_run": "as §2"}, "[13]": {"experiment": "Inhibition of […] GABA-gated chloride channel at 10 uM", "how_it_was_run": "as §3"}, "Rattus norvegicus [14]": {"tested_on": "Rattus norvegicus", "experiment": "Toxicity in Plasmodium berghei NK65 infected Sprague-Dawley rat assessed as effect on electrolyte levels at 50 mg/kg, perorally administered every 8 hrs for 3 days", "type": "organism-based", "parameters": "dose 50 mg/kg, route oral", "conditions": "in vivo, po", "how_it_was_run": "as §4"}, "[15]": {"biological_target": "Neuropeptide Y receptor type 1 (Homo sapiens) (UniProt P25929)", "sequence (P25929 whole entry)": "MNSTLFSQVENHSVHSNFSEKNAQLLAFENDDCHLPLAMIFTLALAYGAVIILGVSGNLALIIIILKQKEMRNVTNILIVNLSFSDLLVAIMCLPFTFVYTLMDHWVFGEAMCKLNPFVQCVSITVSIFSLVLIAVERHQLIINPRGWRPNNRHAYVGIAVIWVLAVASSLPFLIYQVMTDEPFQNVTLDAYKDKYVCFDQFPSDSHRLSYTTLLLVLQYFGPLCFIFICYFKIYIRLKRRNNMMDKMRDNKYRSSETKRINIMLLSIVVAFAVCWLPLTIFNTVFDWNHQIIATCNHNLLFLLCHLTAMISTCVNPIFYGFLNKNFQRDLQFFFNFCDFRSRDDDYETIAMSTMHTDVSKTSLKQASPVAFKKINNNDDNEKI", "experiment": "Inhibition of neuropeptide Y1 receptor at 10 uM", "how_it_was_run": "as §2"}, "[16]": {"biological_target": "Neuromedin-K receptor (Homo sapiens) (UniProt P29371)", "sequence (P29371 whole entry)": "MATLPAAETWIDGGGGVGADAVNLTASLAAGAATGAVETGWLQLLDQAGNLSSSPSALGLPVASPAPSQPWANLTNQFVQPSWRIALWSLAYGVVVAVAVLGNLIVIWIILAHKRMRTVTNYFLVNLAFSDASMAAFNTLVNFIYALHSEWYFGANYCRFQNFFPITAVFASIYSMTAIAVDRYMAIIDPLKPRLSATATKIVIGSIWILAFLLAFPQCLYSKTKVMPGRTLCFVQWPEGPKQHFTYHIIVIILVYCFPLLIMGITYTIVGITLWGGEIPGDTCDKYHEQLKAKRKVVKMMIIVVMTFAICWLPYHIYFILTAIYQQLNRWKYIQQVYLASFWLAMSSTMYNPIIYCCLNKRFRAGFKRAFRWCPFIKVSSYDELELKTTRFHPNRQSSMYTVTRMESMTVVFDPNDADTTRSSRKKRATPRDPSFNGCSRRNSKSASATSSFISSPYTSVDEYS", "experiment": "Inhibition of NK3 receptor at 10 uM", "how_it_was_run": "as §1"}, "[17]": {"biological_target": "Vasopressin V1a receptor (Homo sapiens) (UniProt P37288)", "sequence (P37288 whole entry, looked up)": "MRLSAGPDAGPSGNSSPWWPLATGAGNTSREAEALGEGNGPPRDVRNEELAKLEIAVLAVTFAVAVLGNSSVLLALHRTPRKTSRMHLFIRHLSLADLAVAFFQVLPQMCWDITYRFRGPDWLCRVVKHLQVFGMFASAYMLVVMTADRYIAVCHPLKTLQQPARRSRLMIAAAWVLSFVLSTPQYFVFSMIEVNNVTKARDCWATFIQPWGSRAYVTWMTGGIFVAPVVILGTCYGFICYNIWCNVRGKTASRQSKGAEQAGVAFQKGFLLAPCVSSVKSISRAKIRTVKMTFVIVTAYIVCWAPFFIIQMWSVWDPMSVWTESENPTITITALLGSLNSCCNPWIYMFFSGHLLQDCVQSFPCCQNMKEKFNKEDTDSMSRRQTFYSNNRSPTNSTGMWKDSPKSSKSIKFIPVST", "experiment": "Inhibition of vasopressin V1a receptor at 10 uM", "how_it_was_run": "as §2"}, "[18]": {"biological_target": "Histamine H2 receptor (Homo sapiens) (UniProt P25021)", "sequence (P25021 whole entry)": "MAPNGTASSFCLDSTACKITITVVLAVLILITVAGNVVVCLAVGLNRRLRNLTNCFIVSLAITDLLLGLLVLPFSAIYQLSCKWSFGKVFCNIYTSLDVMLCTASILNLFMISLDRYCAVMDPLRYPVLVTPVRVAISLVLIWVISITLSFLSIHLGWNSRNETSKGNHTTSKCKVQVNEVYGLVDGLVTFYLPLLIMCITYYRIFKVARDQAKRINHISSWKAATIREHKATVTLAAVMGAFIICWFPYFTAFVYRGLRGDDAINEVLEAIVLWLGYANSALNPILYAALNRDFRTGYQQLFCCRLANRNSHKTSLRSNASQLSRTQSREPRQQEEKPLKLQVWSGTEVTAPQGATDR", "experiment": "Inhibition of histamine H2 receptor at 10 uM", "how_it_was_run": "as §2"}, "[19]": {"biological_target": "5-hydroxytryptamine receptor 2A (Homo sapiens) (UniProt P28223)", "sequence (P28223 whole entry)": "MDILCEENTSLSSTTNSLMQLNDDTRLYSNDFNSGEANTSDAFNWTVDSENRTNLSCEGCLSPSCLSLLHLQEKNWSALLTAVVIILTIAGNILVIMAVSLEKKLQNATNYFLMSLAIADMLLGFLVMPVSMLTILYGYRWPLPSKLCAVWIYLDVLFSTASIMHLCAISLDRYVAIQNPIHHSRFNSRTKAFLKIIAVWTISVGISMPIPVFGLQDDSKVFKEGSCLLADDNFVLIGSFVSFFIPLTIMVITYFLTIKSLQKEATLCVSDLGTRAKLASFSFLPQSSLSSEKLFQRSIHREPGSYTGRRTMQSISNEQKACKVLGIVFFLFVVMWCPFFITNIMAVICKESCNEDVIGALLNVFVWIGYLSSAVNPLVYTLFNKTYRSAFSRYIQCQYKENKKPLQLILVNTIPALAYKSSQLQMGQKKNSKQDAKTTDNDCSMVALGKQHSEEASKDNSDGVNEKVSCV", "experiment": "Inhibition of 5HT2A receptor at 10 uM", "how_it_was_run": "as §1"}, "Salmonella typhimurium": {"tested_on": "Salmonella typhimurium", "experiment": "Genotoxicity in Salmonella enterica serovar Typhimurium TA100 assessed as increase in number of revertants in presence of rat liver S9 fraction by Ames test", "type": "toxicity, organism-based", "conditions": "salmonella enterica subsp. enterica serovar typhimurium", "how_it_was_run": "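Liquid-culture Ames assay run by a contractor: S. Typhimurium TA98 and TA100 exposed for 96 h in histidine-free medium, with and without rat liver S9, at 5, 10, 50 and 100 μM (plus higher concentrations); growth read spectrophotometrically by pH-indicator colour change. Parallel bacterial cytotoxicity assay at same concentrations.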"}, "[20]": {"biological_target": "Substance-K receptor (Homo sapiens) (UniProt P21452)", "experiment": "Inhibition of NK2 receptor at 10 uM", "how_it_was_run": "as §1"}, "[21]": {"biological_target": "D(2) dopamine receptor (Homo sapiens) (UniProt P14416)", "sequence (P14416 whole entry)": "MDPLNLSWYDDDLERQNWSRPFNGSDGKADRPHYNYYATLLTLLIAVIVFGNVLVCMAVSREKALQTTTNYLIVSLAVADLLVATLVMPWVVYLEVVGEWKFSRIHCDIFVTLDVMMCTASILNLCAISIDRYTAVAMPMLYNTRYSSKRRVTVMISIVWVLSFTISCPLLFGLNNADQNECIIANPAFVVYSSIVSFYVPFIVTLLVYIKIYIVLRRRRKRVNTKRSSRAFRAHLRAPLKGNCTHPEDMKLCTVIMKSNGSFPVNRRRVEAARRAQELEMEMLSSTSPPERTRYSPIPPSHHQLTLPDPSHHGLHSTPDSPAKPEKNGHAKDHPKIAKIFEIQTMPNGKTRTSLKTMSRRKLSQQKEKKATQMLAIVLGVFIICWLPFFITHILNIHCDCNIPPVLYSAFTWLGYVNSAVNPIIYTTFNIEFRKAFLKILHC", "experiment": "Inhibition of dopamine D2S receptor at 10 uM", "how_it_was_run": "as §2"}, "[22]": {"biological_target": "Sodium-dependent noradrenaline transporter (Homo sapiens) (UniProt P23975)", "sequence (P23975 whole entry)": "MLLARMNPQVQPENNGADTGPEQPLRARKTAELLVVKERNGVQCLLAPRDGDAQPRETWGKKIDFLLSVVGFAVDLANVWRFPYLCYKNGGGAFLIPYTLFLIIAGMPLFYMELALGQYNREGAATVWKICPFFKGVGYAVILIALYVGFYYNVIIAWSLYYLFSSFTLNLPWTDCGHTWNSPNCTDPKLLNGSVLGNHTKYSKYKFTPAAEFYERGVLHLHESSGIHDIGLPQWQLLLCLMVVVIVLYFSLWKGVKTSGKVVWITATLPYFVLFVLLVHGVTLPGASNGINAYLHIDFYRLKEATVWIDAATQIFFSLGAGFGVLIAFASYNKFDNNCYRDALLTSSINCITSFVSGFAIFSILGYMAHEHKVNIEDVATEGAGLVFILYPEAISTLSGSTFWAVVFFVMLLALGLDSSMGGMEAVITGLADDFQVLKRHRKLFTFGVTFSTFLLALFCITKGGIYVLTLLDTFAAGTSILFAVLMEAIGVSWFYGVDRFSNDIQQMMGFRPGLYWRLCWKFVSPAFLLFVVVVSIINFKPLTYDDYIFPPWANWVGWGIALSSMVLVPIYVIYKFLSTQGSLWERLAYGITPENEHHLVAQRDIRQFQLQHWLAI", "experiment": "Inhibition of NET at 10 uM", "how_it_was_run": "as §1"}, "[23]": {"experiment": "Metabolic stability in mouse liver microsomes", "type": "ADME, Microsome", "how_it_was_run": "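Pooled female liver microsomes at 0.5 mg/ml in 0.1 M potassium phosphate pH 7.4, 3 mM MgCl2, 1 mM EDTA, with NADPH regenerating system (1 mM NADP+, 5 mM glucose-6-phosphate, 1 U/ml G6PDH). Preincubated 10 min at 37°C, then compound added to 1 μM final. Time points quenched with 3 volumes acetonitrile plus internal standard; parent quantified by LC/MS; half-life reported.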"}, "[24]": {"biological_target": "Nociceptin receptor (Homo sapiens) (UniProt P41146)", "experiment": "Inhibition of ORL1 receptor at 10 uM", "how_it_was_run": "as §1"}, "[25]": {"biological_target": "B2 bradykinin receptor (Homo sapiens) (UniProt P30411)", "experiment": "Inhibition of bradykinin B2 receptor at 10 uM", "how_it_was_run": "as §2"}},
  "note": "Activity calls are given as the source filed them.",
  "data": [
    {"smiles": "COC(=O)N1CCC(CN(C2Cc3cc(C#N)ccc3N(Cc3cncn3C)C2)S(=O)(=O)c2ccccn2)CC1", "note": "(stereo unspecified)", "values": [
      {"measurement": "inhibition", "setting": "[1]", "result": "inactive"},
      {"measurement": "AUC", "setting": "[2]", "result": 0.533, "unit": "µM·h"},
      {"measurement": "inhibition", "setting": "[3]", "result": "inactive"},
      {"measurement": "inhibition", "setting": "[4]", "result": "inactive"},
      {"measurement": "Activity", "setting": "Rattus norvegicus [5]", "result": "Non-toxic"},
      {"measurement": "inhibition", "setting": "[6]", "result": "inactive"},
      {"measurement": "inhibition", "setting": "[7]", "result": "inactive"},
      {"measurement": "inhibition", "setting": "[8]", "result": "inactive"},
      {"measurement": "AUC", "setting": "[9]", "result": 10.9, "unit": "µM·h"},
      {"measurement": "inhibition", "setting": "[10]", "result": "inactive"},
      {"measurement": "inhibition", "setting": "[11]", "result": "inactive"},
      {"measurement": "inhibition", "setting": "[12]", "result": "inactive"},
      {"measurement": "inhibition", "setting": "[13]", "result": "inactive"},
      {"measurement": "Activity", "setting": "Rattus norvegicus [14]", "result": "Non-toxic"},
      {"measurement": "inhibition", "setting": "[15]", "result": "inactive"},
      {"measurement": "inhibition", "setting": "[16]", "result": "inactive"},
      {"measurement": "inhibition", "setting": "[17]", "result": 81, "unit": "%"},
      {"measurement": "inhibition", "setting": "[18]", "result": "inactive"},
      {"measurement": "inhibition", "setting": "[19]", "result": "inactive"},
      {"measurement": "Activity", "setting": "Salmonella typhimurium", "result": "Non-toxic"},
      {"measurement": "inhibition", "setting": "[20]", "result": "inactive"},
      {"measurement": "inhibition", "setting": "[21]", "result": "inactive"},
      {"measurement": "inhibition", "setting": "[22]", "result": "inactive"},
      {"measurement": "half-life", "setting": "[23]", "result": 5.8, "unit": "min"},
      {"measurement": "inhibition", "setting": "[24]", "result": "inactive"},
      {"measurement": "inhibition", "setting": "[25]", "result": "inactive"}
    ]}
  ]
}
